Results gathered from unrelated publications.
Organism: Trypanosoma brucei
Effect on: parasite growth

SMILES | test | system | setting | EC50
CCCCCC(=O)NC(Cc1c[nH]c2ccccc12)C(=O)NC(Cc1c[nH]c2ccccc12)C(=O)NC(CC(C)C)C(=O)C1(C)CO1 (stereo not shown) | SYBR Green | – | 72 h | < 0.5 µM
CC(=O)O[C@H]1C(=O)[C@@]2(C)[C@H]([C@H](OC(=O)c3ccccc3)[C@]3(O)C[C@H](OC(=O)[C@H](O)[C@@H](NC(=O)c4ccccc4)c4ccccc4)C(C)=C1C3(C)C)[C@]1(OC(C)=O)CO[C@@H]1C[C@@H]2O | – | – | – | 0.0076 µM
O=c1c(O[C@@H]2O[C@H](CO)[C@@H](O)[C@H](O)[C@H]2O)c(-c2ccc(O)c(O)c2)oc2cc(O)cc(O)c12 | resazurin | – | 48 h | > 20 µM
Cc1cc(C)c(C#N)c(SCC(=O)c2cccc(N)c2)n1 | resazurin | RHODESIENSE | – | 41.4 µM
Cc1ccc(Cn2cc(C(=O)N/N=C/c3ccc([N+](=O)[O-])o3)c(=O)c3cc(Cl)ccc32)cc1 | resazurin | – | 72 h | 0.42 µM
N=C(N)c1ccc(OCCCCCOc2ccc(C(=N)N)cc2)cc1 | SYBR Green | GAMBIENSE | – | 0.009 µM
Cc1cc(C)c(C#N)c(SCC(=O)c2ccccc2O)n1 | resazurin | – | – | > 64 µM
COc1ccc2c(c1)c(=O)c(C(=O)NN)cn2Cc1ccc(C)cc1 | resazurin | – | 72 h | > 4 µM
Cc1cc(C)c(C#N)c(NCC(O)c2ccc(F)cc2)n1 (stereo not shown) | resazurin | RHODESIENSE | – | 7.86 µM
O=C(N/N=C/c1ccc([N+](=O)[O-])o1)c1cn(Cc2ccccc2)c2ccc(Oc3ccccc3)cc2c1=O | resazurin | – | 72 h | 0.32 µM
